Test results taken from ChEMBL document CHEMBL1933007, “Novel brain penetrant benzofuropiperidine 5-HT₆ receptor antagonists” (Bioorg Med Chem Lett, 2012).
Active and inactive are the calls of the source. No cut-off for these calls is given here.

How the values were obtained:
[1] = biological target: 5-hydroxytryptamine receptor 6 (Rattus norvegicus, UniProt P31388); experiment: Displacement of [3H]LSD from full length rat 5HT6 receptor
Method in brief: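 Radioligand binding with [³H]LSD on membranes from cells expressing full-length rat 5-HT6R.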

[2] = Dissociation constant, pKa of the compound; assay type: physicochemical
Method in brief: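 pKa is a calculated value, not a measured one.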

Rattus norvegicus [3] = experiment: Increase of short-term memory in rat social recognition model at 0.1 to 3 mg/kg, ip; assay type: functional, organism-based
[4] = biological target: 5-hydroxytryptamine receptor 2A (Homo sapiens) (UniProt P28223); conditions: 10 uM
5-hydroxytryptamine receptor 2A (Homo sapiens), sequence (P28223 whole entry): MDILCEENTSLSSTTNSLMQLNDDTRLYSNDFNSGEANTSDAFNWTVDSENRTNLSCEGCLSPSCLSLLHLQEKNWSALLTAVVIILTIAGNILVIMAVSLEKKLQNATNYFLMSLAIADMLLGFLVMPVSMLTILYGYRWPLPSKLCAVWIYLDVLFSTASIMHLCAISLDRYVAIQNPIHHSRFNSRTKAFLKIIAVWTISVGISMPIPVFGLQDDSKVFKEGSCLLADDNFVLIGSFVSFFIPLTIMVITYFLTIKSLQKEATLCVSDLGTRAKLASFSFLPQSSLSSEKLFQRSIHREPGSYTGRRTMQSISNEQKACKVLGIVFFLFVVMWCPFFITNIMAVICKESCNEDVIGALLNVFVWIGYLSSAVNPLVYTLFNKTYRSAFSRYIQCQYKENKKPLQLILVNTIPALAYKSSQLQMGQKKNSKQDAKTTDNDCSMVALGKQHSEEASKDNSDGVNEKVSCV

[5] = biological target: T1, 5-hydroxytryptamine receptor 2B (Homo sapiens, UniProt P41595); conditions: 10 uM
T1 sequence (P41595 whole entry): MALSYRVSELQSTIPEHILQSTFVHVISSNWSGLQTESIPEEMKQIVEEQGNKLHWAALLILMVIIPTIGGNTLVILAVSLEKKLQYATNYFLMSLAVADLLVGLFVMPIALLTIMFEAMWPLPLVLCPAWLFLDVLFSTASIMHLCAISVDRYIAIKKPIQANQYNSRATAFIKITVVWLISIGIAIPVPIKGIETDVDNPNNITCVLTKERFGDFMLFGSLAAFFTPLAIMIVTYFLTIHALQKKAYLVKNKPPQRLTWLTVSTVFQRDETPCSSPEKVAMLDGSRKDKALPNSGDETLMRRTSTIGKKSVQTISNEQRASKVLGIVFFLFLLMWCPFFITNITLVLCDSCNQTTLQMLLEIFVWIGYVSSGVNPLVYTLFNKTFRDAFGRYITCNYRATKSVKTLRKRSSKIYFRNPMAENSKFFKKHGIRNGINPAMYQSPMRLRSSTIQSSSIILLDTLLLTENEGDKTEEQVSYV

[6] = biological target: T2, Alpha-2A adrenergic receptor (Homo sapiens) (UniProt P08913); conditions: 10 uM
T2 sequence (whole entry): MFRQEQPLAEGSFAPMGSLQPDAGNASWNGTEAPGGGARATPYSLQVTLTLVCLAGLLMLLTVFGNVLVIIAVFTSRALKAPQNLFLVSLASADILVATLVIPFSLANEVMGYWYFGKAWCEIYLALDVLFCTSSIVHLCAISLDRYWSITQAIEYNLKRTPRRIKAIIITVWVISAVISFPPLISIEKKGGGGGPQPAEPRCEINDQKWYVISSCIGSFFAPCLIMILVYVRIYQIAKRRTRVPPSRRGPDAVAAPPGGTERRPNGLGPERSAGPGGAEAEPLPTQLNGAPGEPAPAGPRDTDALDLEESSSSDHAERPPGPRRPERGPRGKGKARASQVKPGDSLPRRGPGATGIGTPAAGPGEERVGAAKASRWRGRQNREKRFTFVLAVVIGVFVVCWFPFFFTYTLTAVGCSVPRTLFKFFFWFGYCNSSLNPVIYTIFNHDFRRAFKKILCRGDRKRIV

[7] = biological target: T3, Alpha-2B adrenergic receptor (Homo sapiens) (UniProt P18089); conditions: 10 uM
T3 sequence (whole entry): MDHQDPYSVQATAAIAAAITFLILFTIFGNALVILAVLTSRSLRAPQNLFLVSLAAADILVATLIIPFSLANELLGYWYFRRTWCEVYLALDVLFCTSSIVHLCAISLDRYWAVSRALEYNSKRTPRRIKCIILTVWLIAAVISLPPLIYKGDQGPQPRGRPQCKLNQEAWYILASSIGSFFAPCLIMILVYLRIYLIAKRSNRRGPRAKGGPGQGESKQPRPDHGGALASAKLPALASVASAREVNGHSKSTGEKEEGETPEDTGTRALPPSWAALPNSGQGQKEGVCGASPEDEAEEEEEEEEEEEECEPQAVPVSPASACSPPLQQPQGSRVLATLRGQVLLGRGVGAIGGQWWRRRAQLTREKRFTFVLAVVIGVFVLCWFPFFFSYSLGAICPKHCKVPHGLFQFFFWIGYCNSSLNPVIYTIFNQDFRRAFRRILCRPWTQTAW

[8] = biological target: D(2) dopamine receptor (Homo sapiens) (UniProt P14416); conditions: 1 uM
D(2) dopamine receptor (Homo sapiens), sequence (P14416 whole entry): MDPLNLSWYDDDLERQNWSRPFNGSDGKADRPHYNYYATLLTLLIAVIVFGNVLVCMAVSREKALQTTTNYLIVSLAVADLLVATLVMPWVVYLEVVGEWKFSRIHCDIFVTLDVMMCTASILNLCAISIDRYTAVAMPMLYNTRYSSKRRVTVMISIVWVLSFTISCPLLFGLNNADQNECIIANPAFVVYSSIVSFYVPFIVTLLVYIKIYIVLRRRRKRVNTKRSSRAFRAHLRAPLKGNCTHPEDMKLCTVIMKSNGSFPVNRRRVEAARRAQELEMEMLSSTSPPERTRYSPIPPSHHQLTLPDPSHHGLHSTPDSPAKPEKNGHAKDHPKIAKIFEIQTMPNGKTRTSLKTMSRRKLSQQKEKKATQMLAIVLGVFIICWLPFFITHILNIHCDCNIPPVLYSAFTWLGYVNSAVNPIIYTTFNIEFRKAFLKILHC

[9] = biological target: D(3) dopamine receptor (Homo sapiens) (UniProt P35462); conditions: 10 uM
[10] = biological target: T4, 5-hydroxytryptamine receptor 6 (Homo sapiens, UniProt P50406); experiment: Displacement of [3H]LSD from full length human 5HT6 receptor
T4 sequence (P50406 whole entry): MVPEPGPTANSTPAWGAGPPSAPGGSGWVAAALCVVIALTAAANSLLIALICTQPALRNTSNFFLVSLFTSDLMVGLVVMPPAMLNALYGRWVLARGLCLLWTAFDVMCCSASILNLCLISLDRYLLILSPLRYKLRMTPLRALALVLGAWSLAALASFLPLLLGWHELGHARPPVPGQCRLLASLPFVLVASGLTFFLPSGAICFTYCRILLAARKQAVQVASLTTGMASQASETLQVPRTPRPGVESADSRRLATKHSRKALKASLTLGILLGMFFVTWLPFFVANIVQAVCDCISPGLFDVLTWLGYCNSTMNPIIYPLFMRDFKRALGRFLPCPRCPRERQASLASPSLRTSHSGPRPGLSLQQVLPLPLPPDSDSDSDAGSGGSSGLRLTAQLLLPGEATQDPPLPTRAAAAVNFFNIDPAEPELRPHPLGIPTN
Method in brief: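 Radioligand binding with [³H]LSD on membranes from cells expressing full-length human 5-HT6R.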

[11] = biological target: Voltage-gated inwardly rectifying potassium channel KCNH2 (Homo sapiens, UniProt Q12809); experiment: Inhibition of human ERG by patch express assay
Voltage-gated inwardly rectifying potassium channel KCNH2, sequence (Q12809 whole entry): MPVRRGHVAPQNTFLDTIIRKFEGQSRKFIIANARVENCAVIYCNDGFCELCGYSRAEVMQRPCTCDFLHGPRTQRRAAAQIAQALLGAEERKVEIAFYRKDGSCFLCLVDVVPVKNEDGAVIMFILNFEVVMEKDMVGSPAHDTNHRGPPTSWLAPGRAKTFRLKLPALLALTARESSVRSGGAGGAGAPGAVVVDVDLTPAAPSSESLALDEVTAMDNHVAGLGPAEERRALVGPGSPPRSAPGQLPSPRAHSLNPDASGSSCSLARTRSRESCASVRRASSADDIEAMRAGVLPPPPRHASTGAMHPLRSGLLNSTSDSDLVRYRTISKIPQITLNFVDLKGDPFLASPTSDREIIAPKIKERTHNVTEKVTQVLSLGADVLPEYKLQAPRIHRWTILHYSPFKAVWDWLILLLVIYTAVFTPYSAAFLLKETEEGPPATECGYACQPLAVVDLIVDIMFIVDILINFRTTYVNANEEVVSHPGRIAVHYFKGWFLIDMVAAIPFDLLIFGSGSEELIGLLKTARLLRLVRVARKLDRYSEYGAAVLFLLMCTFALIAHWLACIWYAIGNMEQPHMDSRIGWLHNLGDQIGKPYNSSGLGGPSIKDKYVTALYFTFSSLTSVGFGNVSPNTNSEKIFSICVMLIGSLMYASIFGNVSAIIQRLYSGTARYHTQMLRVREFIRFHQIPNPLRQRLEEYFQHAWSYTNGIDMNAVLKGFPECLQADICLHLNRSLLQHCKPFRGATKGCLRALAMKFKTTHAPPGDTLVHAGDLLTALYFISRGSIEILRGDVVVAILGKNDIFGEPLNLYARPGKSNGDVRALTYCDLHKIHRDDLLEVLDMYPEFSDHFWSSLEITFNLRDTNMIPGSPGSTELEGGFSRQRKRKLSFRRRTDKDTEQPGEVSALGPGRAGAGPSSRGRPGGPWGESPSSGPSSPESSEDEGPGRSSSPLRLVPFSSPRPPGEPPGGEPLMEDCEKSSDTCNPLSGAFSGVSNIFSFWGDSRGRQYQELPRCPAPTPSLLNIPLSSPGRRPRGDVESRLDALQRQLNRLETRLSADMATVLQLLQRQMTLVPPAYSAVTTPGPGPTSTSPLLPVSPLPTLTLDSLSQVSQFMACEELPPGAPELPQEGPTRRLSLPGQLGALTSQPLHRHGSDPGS

[12] = biological target: T4, 5-hydroxytryptamine receptor 6; experiment: Antagonist activity at human recombinant 5-HT6 receptor expressed human astrocytoma cells assessed as inhibition of 5-HT-induced cAMP accumulation after 10 mins preincubation by HTRF assay
[13] = Half life in rat liver microsomes; assay type: ADME, Microsome
[14] = Half life in dog liver microsomes; assay type: ADME, Canis lupus familiaris, Microsome
[15] = Half life in human liver microsomes; assay type: ADME, Microsome
[16] = Half life in rat at 1 mg/kg, iv; assay type: ADME, organism-based; parameters: dose 1 mg/kg, route intravenous; conditions: in vivo
[17] = Volume of distribution in rat at 1 mg/kg, iv; assay type: ADME, organism-based; parameters: dose 1 mg/kg, route intravenous; conditions: in vivo
[18] = Plasma clearance in rat at 1 mg/kg, iv; assay type: ADME, organism-based; parameters: dose 1 mg/kg, route intravenous
[19] = Cmax in rat at 5 mg/kg, po; assay type: ADME, organism-based; parameters: dose 5 mg/kg, route oral; conditions: in vivo
Rattus norvegicus [20] = experiment: AUC in rat at 5 mg/kg, po after 6 hrs; assay type: ADME, organism-based, Plasma; parameters: time < 6 hr, dose 5 mg/kg, route oral; conditions: in vivo
[21] = Oral bioavailability in rat at 5 mg/kg; assay type: ADME, organism-based; conditions: in vivo
Brain = experiment: Drug uptake in rat brain at 5 mg/kg, ip after 1 hr; assay type: ADME, organism-based; parameters: dose 5 mg/kg, route intraperitoneal; conditions: in vivo
Method in brief: (§1)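 Rats dosed intraperitoneally at 5 mg/kg. Brain concentration measured at 1 h and expressed as a brain-to-plasma ratio.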

[22] = Ratio of drug level in brain to plasma in rat at 5 mg/kg, ip; assay type: ADME, organism-based; parameters: dose 5 mg/kg, route intraperitoneal; conditions: read-out: BPR; method in brief: as §1
Cytochrome P450 1A2 = biological target: T5, Cytochrome P450 1A2 (Homo sapiens, UniProt P05177); experiment: Inhibition of CYP1A2; assay type: ADME
T5 sequence (P05177 whole entry): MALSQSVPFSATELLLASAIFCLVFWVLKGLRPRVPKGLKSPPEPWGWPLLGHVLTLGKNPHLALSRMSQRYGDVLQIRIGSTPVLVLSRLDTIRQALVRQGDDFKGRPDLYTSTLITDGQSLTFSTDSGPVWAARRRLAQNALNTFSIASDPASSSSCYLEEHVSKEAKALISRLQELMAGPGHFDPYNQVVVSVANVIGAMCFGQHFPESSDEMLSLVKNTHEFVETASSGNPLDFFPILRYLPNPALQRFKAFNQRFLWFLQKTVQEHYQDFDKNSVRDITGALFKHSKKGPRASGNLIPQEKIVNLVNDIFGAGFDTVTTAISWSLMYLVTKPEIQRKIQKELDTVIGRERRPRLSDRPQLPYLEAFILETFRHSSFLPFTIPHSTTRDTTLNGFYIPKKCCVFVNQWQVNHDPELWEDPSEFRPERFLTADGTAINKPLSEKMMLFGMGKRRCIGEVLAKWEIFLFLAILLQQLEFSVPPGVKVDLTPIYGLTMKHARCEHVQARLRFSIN

Cytochrome P450 2C19 = Cytochrome P450 2C19 (Homo sapiens, UniProt P33261); experiment: Inhibition of CYP2C19; assay type: ADME
Cytochrome P450 2C19, sequence (P33261 whole entry): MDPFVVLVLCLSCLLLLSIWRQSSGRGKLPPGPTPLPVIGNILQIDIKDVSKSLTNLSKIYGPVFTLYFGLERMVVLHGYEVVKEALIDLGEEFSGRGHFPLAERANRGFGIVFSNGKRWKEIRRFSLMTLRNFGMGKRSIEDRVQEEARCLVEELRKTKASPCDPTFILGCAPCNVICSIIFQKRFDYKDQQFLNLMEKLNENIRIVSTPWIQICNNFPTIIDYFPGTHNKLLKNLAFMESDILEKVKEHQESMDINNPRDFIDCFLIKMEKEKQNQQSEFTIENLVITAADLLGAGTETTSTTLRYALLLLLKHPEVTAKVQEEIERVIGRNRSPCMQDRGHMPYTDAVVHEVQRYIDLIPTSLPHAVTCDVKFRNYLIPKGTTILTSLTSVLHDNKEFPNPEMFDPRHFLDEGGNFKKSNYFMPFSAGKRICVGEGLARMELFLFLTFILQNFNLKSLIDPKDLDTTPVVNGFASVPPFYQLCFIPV

Cytochrome P450 2D6 = Cytochrome P450 2D6 (Homo sapiens, UniProt P10635); experiment: Inhibition of CYP2D6; assay type: ADME
Cytochrome P450 2D6, sequence (P10635 whole entry): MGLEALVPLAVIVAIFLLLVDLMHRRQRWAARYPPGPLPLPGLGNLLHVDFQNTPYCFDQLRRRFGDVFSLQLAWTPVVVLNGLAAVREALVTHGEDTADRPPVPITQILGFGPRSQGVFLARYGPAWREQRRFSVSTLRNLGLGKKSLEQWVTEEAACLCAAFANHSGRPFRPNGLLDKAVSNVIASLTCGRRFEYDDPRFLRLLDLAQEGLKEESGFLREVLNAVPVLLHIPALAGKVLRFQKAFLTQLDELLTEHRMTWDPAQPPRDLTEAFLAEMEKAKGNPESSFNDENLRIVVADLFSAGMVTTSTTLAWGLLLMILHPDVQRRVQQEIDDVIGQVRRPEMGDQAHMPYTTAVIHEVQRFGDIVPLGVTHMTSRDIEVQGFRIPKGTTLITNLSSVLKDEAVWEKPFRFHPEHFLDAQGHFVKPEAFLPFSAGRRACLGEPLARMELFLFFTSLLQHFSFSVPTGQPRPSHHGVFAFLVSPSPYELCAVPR

Cytochrome P450 3A4 = Cytochrome P450 3A4 (Homo sapiens, UniProt P08684); experiment: Inhibition of CYP3A4; assay type: ADME
Cytochrome P450 3A4, sequence (P08684 whole entry): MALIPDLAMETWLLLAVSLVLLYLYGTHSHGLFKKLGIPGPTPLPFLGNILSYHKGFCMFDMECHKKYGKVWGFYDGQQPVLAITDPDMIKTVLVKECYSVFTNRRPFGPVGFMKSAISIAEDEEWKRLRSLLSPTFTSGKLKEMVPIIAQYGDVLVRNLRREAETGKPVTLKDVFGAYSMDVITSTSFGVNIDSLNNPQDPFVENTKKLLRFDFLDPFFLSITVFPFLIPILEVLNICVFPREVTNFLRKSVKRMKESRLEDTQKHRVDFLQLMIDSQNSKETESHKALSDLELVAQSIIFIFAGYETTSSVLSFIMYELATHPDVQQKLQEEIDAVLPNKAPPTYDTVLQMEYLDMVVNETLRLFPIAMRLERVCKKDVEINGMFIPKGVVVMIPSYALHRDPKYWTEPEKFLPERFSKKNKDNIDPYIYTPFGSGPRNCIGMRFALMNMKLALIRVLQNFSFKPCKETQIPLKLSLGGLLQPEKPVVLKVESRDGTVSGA

Cytochrome P450 2C9 = Cytochrome P450 2C9 (Homo sapiens, UniProt P11712); experiment: Inhibition of CYP2C9; assay type: ADME
L-type calcium channel = L-type calcium channel (Rattus norvegicus, UniProt P22002+P27732+Q02485); experiment: Inhibition of rat L-type calcium channel at 10 uM
[23] = biological target: T1, 5-hydroxytryptamine receptor 2B; experiment: Antagonist activity at 5HT2B receptor; assay type: functional

5-hydroxytryptamine receptor 6 (Rattus norvegicus, UniProt P31388), sequence (P31388 whole entry): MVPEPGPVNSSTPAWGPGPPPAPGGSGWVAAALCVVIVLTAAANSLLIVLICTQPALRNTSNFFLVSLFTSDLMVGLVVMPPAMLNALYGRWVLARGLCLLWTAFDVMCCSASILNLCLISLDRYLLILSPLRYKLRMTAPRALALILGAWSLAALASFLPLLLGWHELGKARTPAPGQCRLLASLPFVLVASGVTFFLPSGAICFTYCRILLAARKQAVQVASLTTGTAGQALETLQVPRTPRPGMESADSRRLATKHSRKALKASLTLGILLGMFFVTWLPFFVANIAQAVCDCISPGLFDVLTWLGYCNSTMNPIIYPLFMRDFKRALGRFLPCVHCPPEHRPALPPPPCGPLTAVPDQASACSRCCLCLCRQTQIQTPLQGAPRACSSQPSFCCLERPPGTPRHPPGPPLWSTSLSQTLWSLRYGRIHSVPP

Structure (SMILES): CC1(C(F)F)NCCc2c1oc1cc(S(=O)(=O)c3cccc(F)c3)ccc21 (stereo unspecified)
- Ki [1]: 183 nM
- pKa [2]: 6.2

Structure (SMILES): O=S(=O)(c1cccc(F)c1)c1ccc2c3c(oc2c1)C1(CCCOC1)NCC3 (stereo in doubt; 2) [listing 1 of 2 here]
- Activity (Rattus norvegicus [3]): Active
- inhibition [4]: > 50%
- inhibition [5]: > 50%
- inhibition [6]: > 50%
- inhibition [7]: > 50%
- inhibition [8]: > 50%
- inhibition [9]: > 50%

Structure (SMILES): O=S(=O)(c1ccc(F)cc1)c1ccc2c3c(oc2c1)CNCC3
- Ki [10]: 22 nM

Structure (SMILES): O=S(=O)(c1cccc(F)c1)c1ccc2c3c(oc2c1)C1(CCCOC1)NCC3 (stereo in doubt; 3)
- IC50 [11]: 9600 nM
- pKa [2]: 7.5

Structure (SMILES): CC1(C(F)(F)F)NCCc2c1oc1cc(S(=O)(=O)c3cccc(F)c3)ccc21 (stereo unspecified)
- Ki [10]: 139 nM
- pKa [2]: 5.7

Structure (SMILES): COc1cccc(S(=O)(=O)c2ccc3c4c(oc3c2)CNCC4)c1
- Ki [10]: 5.6 nM
- Ki [1]: 34 nM
- IC50 [12]: 21 nM

Structure (SMILES): O=S(=O)(c1cccc(F)c1)c1ccc2c3c(oc2c1)C1(CCOCC1)NCC3
- Ki [10]: 2.1 nM
- Ki [1]: 14 nM
- IC50 [11]: > 30000 nM
- pKa [2]: 7.4
- half-life [13]: 25 min
- half-life [14]: > 40 min
- half-life [15]: 19 min
- half-life [16]: 54 min
- Vd [17]: 1.4 L/kg
- clearance [18]: 17 mL/min/kg
- Cmax [19]: 84 ng/mL
- AUC (Rattus norvegicus [20]): 368 ng·h/mL
- bioavailability [21]: 6%
- Drug uptake (Brain): 979 nmol/g
- Kp [22]: 3.3
- IC50 [12]: 6.8 nM

Structure (SMILES): O=S(=O)(c1ccccc1)c1ccc2c3c(oc2c1)CNCC3
- Ki [10]: 2.7 nM
- Ki [1]: 9.8 nM
- IC50 [12]: 8.5 nM

Structure (SMILES): O=S(=O)(c1cccc(F)c1)c1ccc2c3c(oc2c1)CNCC3
- Ki [10]: 1.6 nM
- Ki [1]: 6.9 nM
- half-life [13]: < 5 min
- half-life [14]: 10.3 min
- IC50 [12]: 3.6 nM

Structure (SMILES): O=S(=O)(c1cccc(F)c1)c1ccc2c3c(oc2c1)C1(CCCOC1)NCC3 (stereo in doubt; 2) [listing 2 of 2 here]
- Ki [1]: 16.9 nM
- IC50 [11]: 12000 nM
- half-life [13]: 25 min
- half-life [14]: > 40 min
- half-life [15]: 30 min
- half-life [16]: 84 min
- Vd [17]: 4 L/kg
- clearance [18]: 32 mL/min/kg
- Cmax [19]: 210 ng/mL
- AUC (Rattus norvegicus [20]): 974 ng·h/mL
- bioavailability [21]: 36%
- Drug uptake (Brain): 1660 nmol/g
- Kp [22]: 2
- IC50 (Cytochrome P450 1A2): > 30000 nM
- IC50 (Cytochrome P450 2C19): > 30000 nM
- IC50 (Cytochrome P450 2D6): > 30000 nM
- IC50 (Cytochrome P450 3A4): > 30000 nM
- IC50 (Cytochrome P450 2C9): 1900 nM
- inhibition at 10 µM (L-type calcium channel): > 50%
- IC50 [23]: 1500 nM

Structure (SMILES): CC1(C)NCCc2c1oc1cc(S(=O)(=O)c3cccc(F)c3)ccc21
- Ki [10]: 2.9 nM
- Ki [1]: 19 nM
- half-life [13]: 16 min
- half-life [14]: 32 min
- half-life [15]: > 40 min
- half-life [16]: 54 min
- Vd [17]: 5.5 L/kg
- clearance [18]: 82 mL/min/kg
- Cmax [19]: 35 ng/mL
- AUC (Rattus norvegicus [20]): 149 ng·h/mL
- bioavailability [21]: 15%
- Drug uptake (Brain): 1620 nmol/g
- Kp [22]: 7.7
- IC50 [12]: 11.7 nM

Structure (SMILES): O=S(=O)(c1cccc(F)c1)c1ccc2c3c(oc2c1)C1(CCOC1)NCC3 (racemic)
- Ki [10]: 22.3 nM
- Ki [1]: 132 nM
- pKa [2]: 7.5
- IC50 [12]: 32 nM

Structure (SMILES): CC1(C)NCCc2c1oc1cc(S(=O)(=O)c3ccccc3)ccc21
- Ki [10]: 7.7 nM
- Ki [1]: 41 nM
- IC50 [12]: 34 nM

Structure (SMILES): O=S(=O)(c1ccccc1)c1ccc2oc3c(c2c1)CCNC3
- Ki [10]: 46 nM
- Ki [1]: 156 nM

Structure (SMILES): COCC1(C)NCCc2c1oc1cc(S(=O)(=O)c3cccc(F)c3)ccc21 (stereo unspecified)
- Ki [10]: 18 nM
- Ki [1]: 113 nM
- pKa [2]: 7.5

Structure (SMILES): O=S(=O)(c1cccc(F)c1)c1ccc2c3c(oc2c1)C1(CCCOC1)NCC3 (racemic)
- Ki [1]: 38.3 nM
- IC50 [11]: 13600 nM

Structure (SMILES): COc1cccc(S(=O)(=O)c2ccc3c4c(oc3c2)C(C)(C)NCC4)c1
- Ki [10]: 17.5 nM
- IC50 [12]: 68.6 nM
